In ChEMBL document CHEMBL4138199, “Microwave-promoted facile access to 4-aminoquinoline-phthalimides: Synthesis and anti-plasmodial evaluation” (Eur J Med Chem, 2018):
pIC50: −log10 of the molar value.

Key:
Plasmodium falciparum = assay: Antiplasmodial activity against ring-stage of chloroquine-resistant/mefloquine-sensitive Plasmodium falciparum W2 assessed as parasite growth inhibition after 48 hrs by YOYO-1 dye-based flow cytometric method; assay type: functional, organism-based; details: W2, 48 h
Outline: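 Parasites grown in RPMI-1640 with 10% human serum and synchronized with 5% D-sorbitol. Ring-stage cultures exposed 48 h to graded compound levels (DMSO ≤0.1%), then fixed 48 h in 1% formaldehyde/PBS pH 7.4 at room temperature. Stained with 1 nM YOYO-1 in 0.1% Triton X-100/PBS; parasitemia by flow cytometry. IC50 from non-linear fit of % control parasitemia, duplicate experiments.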

[1] = Selectivity index, ratio of IC50 for mouse J774 cells to IC50 for ring-stage of chloroquine-resistant/mefloquine-sensitive Plasmodium falciparum W2; assay type: toxicity; details: read-out: Ratio IC50
J774 = assay: Cytotoxicity against mouse J774 cells assessed as decrease in cell survival after 24 hrs by fluorimetric method; assay type: cell-based; details: J774, 24 h
Outline: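 J774 murine macrophages grown in DMEM with 10% de-complemented fetal calf serum under 5% CO2. Fluorescence read at 540 nm excitation and 590 nm emission. Percent survival is compound-well fluorescence divided by that of control wells with cells in a DMSO dilution series (1% to 0.03125% v/v).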

SMILES	pIC50 (Plasmodium falciparum)	selectivity ratio [1]	pIC50 (J774)
O=C1c2ccccc2C(=O)N1CCCNc1ccnc2cc(Cl)ccc12	5.82		
O=C1c2cccc(F)c2C(=O)N1CCCNc1ccnc2cc(Cl)ccc12	5.40		
O=C1c2c(Br)c(Br)c(Br)c(Br)c2C(=O)N1CCCNc1ccnc2cc(Cl)ccc12	5.42		
C[C@@H]1CC[C@H]2[C@@H](C)C(=O)O[C@@H]3O[C@@]4(C)CC[C@@H]1[C@]32OO4 [ARTEMISININ]	8.15		
O=C1c2cccc([N+](=O)[O-])c2C(=O)N1CCNc1ccnc2cc(Cl)ccc12	5.12		
O=C1c2c(Cl)c(Cl)c(Cl)c(Cl)c2C(=O)N1CCNc1ccnc2cc(Cl)ccc12	6.68		
O=C1c2c(Br)c(Br)c(Br)c(Br)c2C(=O)N1CCNc1ccnc2cc(Cl)ccc12	6.40		
O=C1c2ccccc2C(=O)N1CCCCCCCCNc1ccnc2cc(Cl)ccc12	6.85		
O=C1c2ccccc2C(=O)N1CCNc1ccnc2cc(Cl)ccc12	5.95		
O=C1c2ccccc2C(=O)N1CCCCCCNc1ccnc2cc(Cl)ccc12	6.96	130	4.84
O=C1c2c(Br)c(Br)c(Br)c(Br)c2C(=O)N1CCCCCCNc1ccnc2cc(Cl)ccc12	7.00	291	4.54
O=C1c2ccc(F)cc2C(=O)N1CCCCCCCCNc1ccnc2cc(Cl)ccc12	6.77		
O=C1c2c(Cl)c(Cl)c(Cl)c(Cl)c2C(=O)N1CCCCNc1ccnc2cc(Cl)ccc12	6.57		
O=C1c2c(Br)c(Br)c(Br)c(Br)c2C(=O)N1CCCCNc1ccnc2cc(Cl)ccc12	6.72		
O=C1c2ccc(F)cc2C(=O)N1CCCCCCNc1ccnc2cc(Cl)ccc12	6.92	126	4.82
O=C1c2ccc(F)cc2C(=O)N1CCCCNc1ccnc2cc(Cl)ccc12	6.38		
O=C1c2c(Cl)c(Cl)c(Cl)c(Cl)c2C(=O)N1CCCNc1ccnc2cc(Cl)ccc12	6.24		
O=C1c2ccc(F)cc2C(=O)N1CCCNc1ccnc2cc(Cl)ccc12	5.92		
O=C1c2cccc([N+](=O)[O-])c2C(=O)N1CCCCCCNc1ccnc2cc(Cl)ccc12	6.82		
O=C1c2cccc(F)c2C(=O)N1CCCCNc1ccnc2cc(Cl)ccc12	6.19		
O=C1c2cccc(F)c2C(=O)N1CCCCCCNc1ccnc2cc(Cl)ccc12	6.62		
O=C1c2cccc(F)c2C(=O)N1CCCCCCCCNc1ccnc2cc(Cl)ccc12	6.92	235	4.55
O=C1c2ccc(F)cc2C(=O)N1CCNc1ccnc2cc(Cl)ccc12	5.34		
O=C1c2c(Cl)c(Cl)c(Cl)c(Cl)c2C(=O)N1CCCCCCNc1ccnc2cc(Cl)ccc12	6.34		
O=C1c2ccccc2C(=O)N1CCCCNc1ccnc2cc(Cl)ccc12	6.43		
O=C1c2cccc(F)c2C(=O)N1CCNc1ccnc2cc(Cl)ccc12	5.33		
